Source: ChEMBL document CHEMBL4334504 (J Med Chem, 2019)
Converted amounts (≈) assume the structure as drawn.

Experiments:
HRT-18 cell line = assay: Cytotoxicity against human HRT18 cells at > 256 uM measured after 2 hrs by MTS assay; format: cell-based; conditions: hrt-18, 2 h
Clostridioides difficile [1] = assay: Antibacterial activity against Clostridium difficile VPI 10463 ATCC 43255 assessed as bacterial growth inhibition incubated for 48 hrs under anaerobic condition by CLSI protocol based assay; format: functional; conditions: ATCC 43255 VPI 10463, 48 h
Summary of the method: (§1)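 Broth microdilution following CLSI guidance. Strains pre-grown anaerobically on BHIS agar (BHI plus yeast extract, vitamin K1, hemin) at 37 °C for 48 h. ~10^5 CFU/mL in BHIS broth added to serial compound dilutions. Incubated anaerobically at 37 °C for 48 h. MIC is the lowest concentration showing visible growth inhibition.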

Vero = assay: Cytotoxicity against African green monkey Vero cells at > 256 uM measured after 2 hrs by MTS assay; format: cell-based; conditions: chlorocebus sabaeus
[2] = Effect on growth of Lactobacillus crispatus JV-V01 HM 103 measured after 48 hrs in 5% CO2 by CLSI method; conditions: lactobacillus crispatus jv-v01, 48 h
[3] = Effect on growth of Lactobacillus gasseri EX336960VC03 HM 400 measured after 48 hrs in 5% CO2 by CLSI method; conditions: lactobacillus gasseri ex336960vc03, 48 h
Escherichia coli = assay: Effect on growth of Escherichia coli ATCC 25922 assessed as bacterial growth inhibition measured after 16 to 18 hrs by CLSI method; format: organism-based; conditions: in vivo
Summary of the method: (§2)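 CLSI microdilution. Colonies from TSA (16-20 h, 37 °C) suspended in PBS to 0.5 McFarland, then diluted in TSB to ~10^5 CFU/mL. Incubated with serial compound dilutions for 16-20 h at 37 °C. MIC is the lowest concentration inhibiting growth.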

[4] = tested on: Lacticaseibacillus paracasei; assay: Effect on growth of Lactobacillus casei ATCC 334 measured after 48 hrs in 5% CO2 by CLSI method
Clostridioides difficile [5] = assay: Antibacterial activity against Clostridium difficile 4118 ATCC BAA 1870 assessed as bacterial growth inhibition incubated for 48 hrs under anaerobic condition by CLSI protocol-based assay; format: functional; conditions: 4118 ATCC BAA 1870, 48 h; summary of the method: as §1
Bifidobacterium bifidum = assay: Effect on growth of Bifidobacterium bifidum 212A ATCC 11863 measured after 48 hrs in anerobic conditions by CLSI method; format: organism-based; conditions: in vivo
Caco-2 = assay: Cytotoxicity against human Caco2 cells at > 256 uM measured after 2 hrs by MTS assay; format: cell-based; conditions: caco-2, 2 h
Enterobacter cloacae = assay: Effect on growth of Enterobacter cloacae ATCC BAA 1143 assessed as bacterial growth inhibition measured after 16 to 18 hrs grown in tryptic soy medium by CLSI method; format: organism-based; conditions: in vivo; summary of the method: as §2
[6] = Stability of compound in simulated intestinal fluid assessed as parent compound remaining at pH 6 measured after 4 hrs by HPLC analysis; format: ADME; conditions: read-out: Stability
Summary of the method: (§3)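 200 µL of a 50 µg/mL methanol stock mixed with 800 µL SGF (pH 1.6) or SIF (pH 6.0), stirred at 37 °C. Sampled at 4 and 8 h for isocratic HPLC (acetonitrile/water 50:50, 1.0 mL/min, 254 nm). Percent remaining calculated as AUC after incubation / AUC before incubation.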

[7] = Cytotoxicity against human HRT18 cells measured after 2 hrs by MTS assay; format: cell-based; conditions: HRT-18 cells
[8] = Stability of compound in simulated gastric fluid assessed as parent compound remaining at pH 1.6 measured after 4 hrs by HPLC analysis; format: ADME; conditions: read-out: Stability; summary of the method: as §3
[9] = Cytotoxicity against human Caco2 cells measured after 2 hrs by MTS assay; format: cell-based; conditions: Caco-2 cells
[10] = Stability of compound in simulated gastric fluid assessed as parent compound remaining at pH 1.6 measured after 8 hrs by HPLC analysis; format: ADME; conditions: read-out: Stability; summary of the method: as §3
[11] = Cytotoxicity against African green monkey Vero cells measured after 2 hrs by MTS assay; format: cell-based; conditions: chlorocebus sabaeus
[12] = Stability of compound in simulated intestinal fluid assessed as parent compound remaining at pH 6 measured after 8 hrs by HPLC analysis; format: ADME; conditions: read-out: Stability; summary of the method: as §3
[13] = Aqueous solubility of compound in PBS buffer at 1 to 100 ug/ml at pH 7.3 to 7.5 measured after 24 hrs by HPLC analysis; format: physicochemical
Summary of the method: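 3 mg compound in 3 mL PBS (pH 7.3-7.5) shaken 24 h at 25 °C, then centrifuged. Supernatant mixed 1:1 with acetonitrile and analysed by HPLC (C18, 1 mL/min). Solubility calculated from a standard curve (1 mg/mL methanol stock) and the dilution factor.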

SMILES: O=c1[nH]c(/C=C/c2ccccc2F)nc2c([N+](=O)[O-])csc12
- Activity (HRT-18 cell line): Non-Toxic
- MIC (Clostridioides difficile [1]): 12 µM (≈ 3.81 µg/mL)
- Activity (Vero): Non-Toxic
- MIC [2]: > 807 µM
- MIC [3]: > 807 µM
- MIC (Escherichia coli): > 807 µM
- MIC [4]: > 807 µM
- MIC (Clostridioides difficile [5]): 6 µM (≈ 1.9 µg/mL)
- MIC (Bifidobacterium bifidum): > 807 µM
- Activity (Caco-2): Non-Toxic
- MIC (Enterobacter cloacae): > 807 µM

SMILES: Cc1nc2c([N+](=O)[O-])csc2c(=O)[nH]1
- Activity (HRT-18 cell line): Non-Toxic
- remaining at 4 h [6]: 91%
- MIC (Clostridioides difficile [1]): 38 µM (≈ 8.03 µg/mL)
- Activity (Vero): Non-Toxic
- MIC [2]: > 1212 µM
- MIC [3]: > 1212 µM
- MIC (Escherichia coli): > 1212 µM
- CC50 at 2 h [7]: > 606 µM
- remaining at 4 h [8]: 90%
- MIC [4]: > 1212 µM
- CC50 at 2 h [9]: > 606 µM
- remaining at 8 h [10]: 90%
- MIC (Clostridioides difficile [5]): 19 µM (≈ 4.01 µg/mL)
- MIC (Bifidobacterium bifidum): > 1212 µM
- Activity (Caco-2): Non-Toxic
- CC50 at 2 h [11]: > 606 µM
- MIC (Enterobacter cloacae): > 1212 µM
- remaining at 8 h [12]: 76%
- solubility at 24 h [13]: > 500 µg/mL

SMILES: Cc1nc2c([N+](=O)[O-])csc2c(=O)n1-c1cccc(C(=O)O)c1
- MIC (Clostridioides difficile [1]): 193 µM (≈ 63.9 µg/mL)
- MIC (Clostridioides difficile [5]): > 386 µM

SMILES: Cc1nc2c([N+](=O)[O-])csc2c(=O)n1CC(=O)O
- MIC (Clostridioides difficile [1]): > 475 µM
- MIC (Clostridioides difficile [5]): > 475 µM

SMILES: Cc1nc2c([N+](=O)[O-])csc2c(=O)n1Cc1ccccc1[N+](=O)[O-]
- MIC (Clostridioides difficile [1]): 23 µM (≈ 7.97 µg/mL)
- MIC (Clostridioides difficile [5]): 23 µM (≈ 7.97 µg/mL)

SMILES: O=c1[nH]c(-c2ccccc2)nc2ccsc12
- MIC (Clostridioides difficile [1]): > 560 µM
- MIC (Clostridioides difficile [5]): > 560 µM

SMILES: O=C(O)c1ccc(/C=C/c2nc3c([N+](=O)[O-])csc3c(=O)[nH]2)o1
- MIC (Clostridioides difficile [1]): > 384 µM
- MIC (Clostridioides difficile [5]): > 384 µM

SMILES: Cc1nc2c([N+](=O)[O-])csc2c(=O)n1-c1ccc(C(C)C)cc1
- MIC (Clostridioides difficile [1]): > 389 µM
- MIC (Clostridioides difficile [5]): > 389 µM

SMILES: COc1ccc(-n2c(C)nc3c([N+](=O)[O-])csc3c2=O)cc1
- MIC (Clostridioides difficile [1]): 101 µM (≈ 32 µg/mL)
- MIC (Clostridioides difficile [5]): 202 µM (≈ 64.1 µg/mL)

SMILES: Cc1nc2ccsc2c(=O)[nH]1
- MIC (Clostridioides difficile [1]): 385 µM (≈ 64 µg/mL)
- MIC (Clostridioides difficile [5]): > 770 µM

SMILES: Cc1nc2cscc2c(=O)[nH]1
- MIC (Clostridioides difficile [1]): 768 µM (≈ 128 µg/mL)
- MIC (Clostridioides difficile [5]): 192 µM (≈ 31.9 µg/mL)

SMILES: Cc1nc(N2CCOCC2)c2scc([N+](=O)[O-])c2n1
- Activity (HRT-18 cell line): Non-Toxic
- remaining at 4 h [6]: 79%
- MIC (Clostridioides difficile [1]): 14 µM (≈ 3.92 µg/mL)
- Activity (Vero): Non-Toxic
- MIC [2]: > 913 µM
- MIC [3]: > 913 µM
- MIC (Escherichia coli): > 913 µM
- remaining at 4 h [8]: < 10%
- MIC [4]: > 913 µM
- remaining at 8 h [10]: < 10%
- MIC (Clostridioides difficile [5]): 14 µM (≈ 3.92 µg/mL)
- MIC (Bifidobacterium bifidum): > 913 µM
- Activity (Caco-2): Non-Toxic
- MIC (Enterobacter cloacae): > 913 µM
- remaining at 8 h [12]: 80%
- solubility at 24 h [13]: 18.7 µg/mL (≈ 66.7 µM)
